ChEMBL document CHEMBL4706622, “Comparative study between the anti-P. falciparum activity of triazolopyrimidine, pyrazolopyrimidine and quinoline derivatives and the identification of new PfDHODH inhibitors” (Eur J Med Chem, 2021)
pIC50: −log10 of the molar value.

Key:
Plasmodium falciparum [1] = experiment: Antimalarial activity against CQ-sensitive Plasmodium falciparum 3D7 infected in erythrocytes by SYBR Green dye based fluorescence assay; assay type: functional, organism-based
HepG2 = experiment: Cytotoxicity against human HepG2 cells assessed as cell viability after 72 hrs by MTT assay; assay type: cell-based; conditions: HepG2, 72 h
[2] = Selectivity index, ratio of IC50 for cytotoxicity against human HepG2 cells to IC50 for antimalarial activity against Plasmodium falciparum 3D7; assay type: toxicity, cell-based; conditions: read-out: Ratio IC50
[3] = Inhibition of Plasmodium falciparum DHODH (159- 569 aa) expressed in Escherichia coli BL21(DE3) cells assessed as 2,6-dichloroindophenol reduction by colorimetric method
In short: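 Second-stage PfDHODH IC50 determination from concentration–response curves, run only on compounds giving ≥80% inhibition at 50 µM in the single-point screen. PfDHODH final concentration was 50 nM. IC50 was not assigned where substrate consumption could not be measured at some concentrations on the curve.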

Plasmodium falciparum [4] = experiment: Inhibition of Plasmodium falciparum DHODH (159- 569 aa) expressed in Escherichia coli BL21(DE3) cells assessed as 2,6-dichloroindophenol reduction at 50 uM by colorimetric method
In short: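 First-stage PfDHODH screen at a single compound concentration of 50 µM, reported as % inhibition. Compounds giving ≥80% inhibition went on to IC50 determination. The PfDHODH final concentration in the inhibition assay was 50 nM.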

[5] = target: Dihydroorotate dehydrogenase (quinone), mitochondrial (Homo sapiens) (UniProt Q02127); experiment: Inhibition of human DHODH assessed as 2,6-dichloroindophenol reduction at 50 uM by colorimetric method
Chain of Dihydroorotate dehydrogenase (quinone), mitochondrial (Homo sapiens) (Q02127 whole entry): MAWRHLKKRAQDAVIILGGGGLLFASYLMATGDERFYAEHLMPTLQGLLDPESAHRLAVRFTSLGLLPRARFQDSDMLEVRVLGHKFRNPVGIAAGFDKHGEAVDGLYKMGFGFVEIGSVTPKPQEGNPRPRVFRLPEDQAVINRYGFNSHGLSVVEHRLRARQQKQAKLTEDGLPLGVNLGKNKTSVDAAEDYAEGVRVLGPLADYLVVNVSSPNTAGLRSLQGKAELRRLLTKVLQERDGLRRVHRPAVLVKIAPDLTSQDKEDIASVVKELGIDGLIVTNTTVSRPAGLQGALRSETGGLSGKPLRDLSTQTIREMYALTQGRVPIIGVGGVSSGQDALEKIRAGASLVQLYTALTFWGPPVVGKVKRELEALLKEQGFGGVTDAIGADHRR
In short: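 First-stage HsDHODH screen at a single compound concentration of 50 µM, reported as % inhibition. It was run in parallel with the PfDHODH screen.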

SMILES | pIC50 (Plasmodium falciparum [1]) | pIC50 [3] | inhibition [5] | pIC50 (HepG2) | selectivity ratio [2] | inhibition (Plasmodium falciparum [4])
C[C@H]1[C@H](OC(=O)CCC(=O)O)O[C@@H]2O[C@@]3(C)CC[C@H]4[C@H](C)CC[C@@H]1[C@@]24OO3 [ARTESUNATE] | 8.05 |  |  | 3.57 | 29700 | 
Cc1ccc(NS(=O)(=O)c2ccc(Nc3cc(C)nc4cc(C)nn34)cc2)cc1 | < 5.00 | < 4.30 | 0% |  |  | 25%
Cc1cc(Nc2ccc(S(=O)(=O)Nc3ccc(F)cc3)cc2)n2nc(C(F)(F)F)nc2n1 | 7.07 | 6.30 | 0% | 4.00 | 1170 | 
O=S(=O)(Nc1ccc2ccccc2c1)c1ccc(Nc2ccnc3cc(Cl)ccc23)cc1 | 6.05 |  |  | 4.89 | 15.1 | 
Cc1ccc(NS(=O)(=O)c2ccc(Nc3ccnc4cc(Cl)ccc34)cc2)cc1 | 6.01 |  |  | 4.04 | > 95 | 
Cc1cc(Nc2ccc(S(=O)(=O)Nc3ccc4ccccc4c3)cc2)n2nc(C(F)(F)F)nc2n1 | 7.30 | 6.66 | 0% | < 4.00 | > 2000 | 
CCN(CC)CCCC(C)Nc1ccnc2cc(Cl)ccc12 (stereo not drawn) [CHLOROQUINE] |  |  |  | 3.42 |  | 
COc1ccc(NS(=O)(=O)c2ccc(Nc3cc(C)nc4nc(C(F)(F)F)nn34)cc2)cc1 | 6.10 | 6.68 | 0% | 4.03 | > 114 | 
O=S(=O)(Nc1ccc(Cl)cc1)c1ccc(Nc2ccnc3cc(Cl)ccc23)cc1 | 5.77 |  |  | 4.03 | > 56 | 
Cc1cc(Nc2ccc(S(=O)(=O)Nc3ccc(F)cc3)cc2)n2nc(C)cc2n1 | < 5.00 | < 4.30 | 0% |  |  | 25%
Cc1cc(Nc2ccc(S(=O)(=O)Nc3ccc(Cl)cc3)cc2)n2nc(C)cc2n1 | < 5.00 | < 4.30 | 0% |  |  | 25%
Cc1cc(Nc2ccc(S(=O)(=O)Nc3ccc4ccccc4c3)cc2)n2nc(C)cc2n1 | < 5.00 | < 4.30 | 0% |  |  | 25%
O=S(=O)(Nc1ccc(C(F)(F)F)cc1)c1ccc(Nc2ccnc3cc(Cl)ccc23)cc1 | 5.68 |  |  | 4.64 | 11 | 
O=S(=O)(Nc1ccc(F)cc1)c1ccc(Nc2ccnc3cc(Cl)ccc23)cc1 | 5.34 |  |  | 4.04 | > 21 | 
Cc1ccc(NS(=O)(=O)c2ccc(Nc3cc(C)nc4nc(C(F)(F)F)nn34)cc2)cc1 | 7.49 | 6.10 | 0% | 4.27 | 1690 | 
COc1ccc(NS(=O)(=O)c2ccc(Nc3ccnc4cc(Cl)ccc34)cc2)cc1 | 5.55 |  |  | 4.04 | > 33 | 
Cc1cc(Nc2ccc(S(=O)(=O)Nc3ccc(Cl)cc3)cc2)n2nc(C(F)(F)F)nc2n1 | 6.40 | 7.10 | 0% | 4.33 | > 123 | 
Cc1cc(Nc2ccc(S(=O)(=O)Nc3ccc(C(F)(F)F)cc3)cc2)n2nc(C)cc2n1 | 5.10 | < 4.30 | 0% | 4.38 | 5.25 | 25%
Cc1cc(Nc2ccc(S(=O)(=O)Nc3ccc(C(F)(F)F)cc3)cc2)n2nc(C(F)(F)F)nc2n1 | 7.52 | < 4.30 | 0% | 4.05 | 3000 | 
COc1ccc(NS(=O)(=O)c2ccc(Nc3cc(C)nc4cc(C)nn34)cc2)cc1 | < 5.00 | < 4.30 | 0% |  |  | 25%
Cc1cc(Nc2ccc(S(=O)(=O)Nc3ccc(C(F)(F)F)cc3)cc2)n2nc(C)nc2n1 | 6.41 | 6.22 | 0% | 3.90 | 321 | 
O=S(=O)(Nc1ccccc1)c1ccc(Nc2ccnc3cc(Cl)ccc23)cc1 | 5.70 |  |  | 4.04 | > 46 | 

Now from value to compound, other results behind:

pIC50 (Plasmodium falciparum [1]) | pIC50 [3] | inhibition [5] | SMILES | pIC50 (HepG2) | selectivity ratio [2] | inhibition (Plasmodium falciparum [4])
5.70 | 6.52 | 0% | Cc1cc(Nc2ccc(S(=O)(=O)Nc3ccc(F)cc3)cc2)n2ncnc2n1 | 3.44 | > 187 | 
6.64 | 6.52 | 0% | Cc1cc(Nc2ccc(S(=O)(=O)Nc3ccc4ccccc4c3)cc2)n2ncnc2n1 | 4.25 | 243 | 
5.16 | < 4.30 | 0% | Cc1cc(Nc2ccc(S(=O)(=O)Nc3ccccc3)cc2)n2nc(C)nc2n1 | 3.71 | 28 | 
5.04 | 6.10 | 0% | Cc1cc(Nc2ccc(S(=O)(=O)Nc3ccccc3)cc2)n2ncnc2n1 | 3.44 | > 40 | 
5.40 | < 4.30 | 0% | COc1ccc(NS(=O)(=O)c2ccc(Nc3cc(C)nc4ncnn34)cc2)cc1 | 4.34 | > 13 | 
6.04 | 6.52 | 0% | Cc1ccc(NS(=O)(=O)c2ccc(Nc3cc(C)nc4nc(C)nn34)cc2)cc1 | 3.96 | 121 | 
5.55 | < 4.30 | 0% | Cc1cc(Nc2ccc(S(=O)(=O)Nc3ccccc3)cc2)n2nc(C)cc2n1 | 4.57 | 9.6 | 25%
5.52 | < 4.30 | 0% | Cc1cc(Nc2ccc(S(=O)(=O)Nc3ccc(Cl)cc3)cc2)n2ncnc2n1 | 4.04 | > 31 | 
6.19 | 6.40 | 0% | Cc1cc(Nc2ccc(S(=O)(=O)Nc3ccc4ccccc4c3)cc2)n2nc(C)nc2n1 | 4.25 | 87.4 | 
6.10 | 6.22 | 0% | Cc1cc(Nc2ccc(S(=O)(=O)Nc3ccc(Cl)cc3)cc2)n2nc(C)nc2n1 | < 4.30 | > 62.5 | 
6.82 | < 4.30 | 0% | Cc1cc(Nc2ccc(S(=O)(=O)Nc3ccc(C(F)(F)F)cc3)cc2)n2ncnc2n1 | < 4.00 | > 667 | 
5.89 | < 4.30 | 0% | Cc1cc(Nc2ccc(S(=O)(=O)Nc3ccccc3)cc2)n2nc(C(F)(F)F)nc2n1 | 4.04 | > 70 | < 80%
6.30 | 6.39 | 0% | Cc1ccc(NS(=O)(=O)c2ccc(Nc3cc(C)nc4ncnn34)cc2)cc1 | 3.44 | > 728 | 
5.57 | 6.00 | 0% | Cc1cc(Nc2ccc(S(=O)(=O)Nc3ccc(F)cc3)cc2)n2nc(C)nc2n1 | 3.82 | 55.6 | 
5.40 | 5.89 | 0% | COc1ccc(NS(=O)(=O)c2ccc(Nc3cc(C)nc4nc(C)nn34)cc2)cc1 | 3.77 | 42.5 | 
